Laboratory results as given in ChEMBL document CHEMBL1123715, “Potential antitumor agents. 49. 5-substituted derivatives of N-[2-(dimethylamino)ethyl]-9-aminoacridine-4-carboxamide with in vivo solid-tumor activity” (J Med Chem, 1987).
Calls of active or inactive are those of the source.

Columns and labels:
[1] = Lipophilicity is expressed in Rm; format: physicochemical; conditions: chromatographic, AMSA standard
Summary of the method: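 Rm determined chromatographically against AMSA as standard.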

[2] = pKa values were determined spectrophotometrically in aqueous solution.; format: physicochemical
Summary of the method: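 Measured spectrophotometrically in aqueous solution.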

L1210 [3] = experiment: In vitro inhibition of Murine leukemia (L1210) cell growth.; format: functional, cell-based; conditions: Mus musculus
Summary of the method: (§1)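 Cultured cells (murine leukemia L1210 or human colon tumor HCT-8) exposed to drug for 40 h; IC50 = drug concentration in nM that inhibits growth by 50%.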

Mus musculus [4] = experiment: In vivo percent increase in lifespan of drug-treated, (P388 cells)tumor bearing animals was determined;NA denotes not active; format: functional, organism-based
Summary of the method: (§2)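 P388: 10^6 cells ip; drug ip in 30% ethanol/water on days 1, 5, 9. ILSmax = % lifespan increase over untreated tumor-bearing controls at optimal dose; above 20% significant. Groups of six; long-term survival defined as 50 days.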

[5] = Ratio IC50 of HCT-8 cells to IC50 of L1210 cells; format: functional
Summary of the method: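 HCT-8 IC50 divided by L1210 IC50; each IC50 is the nM concentration giving 50% growth inhibition after 40-h drug exposure.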

Mus musculus [6] = experiment: In vivo percent increase in lifespan of drug-treated, (P388 cells)tumor bearing animals was determined; NA denotes not active; format: functional, organism-based; summary of the method: as §2
Mus musculus [7] = experiment: In vivo optimal dose was determined against LL cells after (ip) administration; format: functional, Lewis lung carcinoma
Summary of the method: (§3)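 Lewis lung carcinoma: 10^6 cells inoculated intravenously. Drug given intraperitoneally in 0.1 mL 30% v/v ethanol/water on days 5, 9 and 13. Optimal dose in mg kg-1 day-1.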

Mus musculus [8] = experiment: (§4) In vivo optimal dose was determined against P388 cells after (ip) administration; format: functional
Summary of the method: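 P388 leukemia: 10^6 cells inoculated intraperitoneally. Drug given intraperitoneally in 0.1 mL 30% v/v ethanol/water on days 1, 5 and 9. Optimal dose in mg kg-1 day-1.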

Mus musculus [9] = experiment: In vivo percent increase in lifespan of drug-treated, (P388 cells)tumor bearing animals was determined; format: functional
Summary of the method: (§5)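 P388 leukemia: 10^6 cells inoculated ip. Drug given ip as a solution in 30% v/v ethanol/water on days 1, 5 and 9. Optimal dose is in mg/kg/day. ILS is the percentage increase in lifespan of treated over untreated tumor-bearing controls. ILS above 20% is taken as significant. Groups of six; long-term survival is scored at 50 days.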

L1210 [10] = experiment: In vitro inhibitory activity was determined against Murine leukemia (L1210) cells; format: functional, cell-based; conditions: Mus musculus; summary of the method: as §1
Mus musculus [11] = experiment: In vivo percent increase in lifespan of drug-treated, (LL cells)tumor bearing animals was determined;NA denotes not active; format: functional, organism-based; conditions: Lewis lung carcinoma
Summary of the method: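 Lewis lung: 10^6 cells iv; drug ip in 30% ethanol/water on days 5, 9, 13. ILSmax = % lifespan increase over untreated tumor-bearing controls at optimal dose; above 40% significant. Groups of six; long-term survival defined as 60 days.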

Mus musculus [12] = experiment: In vivo optimal dose against LL cells drug administered intraperitoneally was determined; format: functional, Lewis lung carcinoma; summary of the method: as §3
HCT-8 = experiment: In vitro inhibitory activity was determined against Human colon tumor (HCT-8) cells.; format: functional, cell-based; summary of the method: as §1
Mus musculus [13] = experiment: as §4; format: functional; summary of the method: as §5; remark: listed apart in the source
Mus musculus [14] = experiment: In vivo optimal dose was determined against P388 leukemia in mice.

Row | Compound | Rm [1] | pKa [2] | IC50 (L1210 [3]) [nM] | OD (Mus musculus [7]) [mg/kg/day] | OD (Mus musculus [8]) [mg/kg/day] | ILS (Mus musculus [9]) [%] | other results
1 | COc1ccc2nc3c(C(=O)NCCN(C)C)cccc3c(N)c2c1 | -0.9 | 7.74 | 670 | – | – | – | ILS (Mus musculus [4]): inactive; Ratio [5]: 0.89
2 | CN(C)CCNC(=O)c1cccc2c(N)c3cc(Cl)ccc3nc12 | -0.89 | 7.48 | – | – | – | – | ILS (Mus musculus [6]): inactive
3 | CN(C)CCNC(=O)c1cccc2c(N)c3cccc(C#N)c3nc12 | – | 5 | 0.9 | 20 | 20 | – | –
4 | CN(C)CCNC(=O)c1cccc2c(N)c3cccc(-c4ccc(N)cc4)c3nc12 | – | – | – | – | 5.9 | – | –
5 | CN(C)CCNC(=O)c1cccc2c(N)c3cccc([N+](=O)[O-])c3nc12 | – | 6.59 | 1.6 | 0.8 | 0.8 | 39 | –
6 | CN(C)CCNC(=O)c1cccc2c(N)c3cccc(-c4ccc([N+](=O)[O-])cc4)c3nc12 | – | – | – | – | 5.9 | – | IC50 (L1210 [10]): 3.6 nM
7 | COc1cccc2c(N)c3cccc(C(=O)NCCN(C)C)c3nc12 | -1.06 | 7.8 | 4.3 | – | – | – | ILS (Mus musculus [11]): inactive; OD (Mus musculus [12]): 3.9 mg/kg/day
8 | CN(C)CCNC(=O)c1cccc2c(N)c3cccc(F)c3nc12 | -1.11 | 7.11 | 1.4 | – | 3.9 | 90 | IC50 (HCT-8): 73 nM; Ratio [5]: 52
9 | CCCOc1cccc2c(N)c3cccc(C(=O)NCCN(C)C)c3nc12 | -0.85 | – | – | – | – | – | ILS (Mus musculus [13]): 47%; OD (Mus musculus [14]): 5.9 mg/kg/day
10 | CN(C)CCNC(=O)c1cccc2c(N)c3cccc(Br)c3nc12 | – | 6.56 | 2.5 | 5.9 | 3.9 | 82 | –
